Measurements published in ChEMBL document CHEMBL3992522, “Antileishmanial Activity of Pyrazolopyridine Derivatives and Their Potential as an Adjunct Therapy with Miltefosine” (J Med Chem, 2017).
Calls of active or inactive are those of the source. No cut-off for these calls is given here.

What was measured:
[1] = Stability in pH 6.5 simulated intestinal fluid at 5 ug/ml after 120 mins by HPLC method
Summary of the method: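 Incubated in simulated gastric fluid (pH 1.2) or simulated intestinal fluid (pH 6.5); percentage remaining intact determined after 120 min.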

Leishmania donovani [2] = experiment: Antileishmanial activity against Leishmania donovani MHOM/IN/80/DD8 amastigote forms harboring luciferase gene infected in mouse J774 cells after 72 hrs by Steady-Glo reagent based luminescence assay; format: functional, cell-based; details: MHOM/IN/80/DD8, J774, 72 h
Leishmania donovani [3] = experiment: Antileishmanial activity against Leishmania donovani amastigote forms infected in Balb/c mouse assessed as reduction in spleen weight at 12.5 to 200 mg/kg, ip administered for 5 consecutive days; format: functional, organism-based
Leishmania donovani [4] = experiment: Antileishmanial activity against Leishmania donovani amastigote forms infected in Balb/c mouse assessed as inhibition of parasitic burden in liver at 200 mg/kg, ip administered for 5 consecutive days measured on day 7 post last treatment by Giemsa staining based assay relative to control; format: functional; details: Leishmania donovani, ip, 168 h
Mus musculus [5] = experiment: Increase in iNOS mRNA expression level in Balb/c mouse splenocytes infected with Leishmania donovani amastigote forms at 25 mg/kg, ip for 5 consecutive days measured on day 4 post last treatment by RT-PCR assay relative to control; format: functional
Summary of the method: (§1)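 Infected BALB/c mice dosed for 5 consecutive days (test compound i.p. in 8% DMSO, miltefosine oral), n = 5 per group; splenocytes taken day 4 and day 7 post-treatment. Total RNA extracted and iNOS mRNA quantified by real-time PCR, normalized to mouse β-actin, expressed as fold change over uninfected controls.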

Leishmania donovani [6] = experiment: Induction of apoptosis in Leishmania donovani MHOM/IN/80/DD8 promastigote forms assessed as late apoptotic cells at IC50 after 48 hrs by Annexin V-FITC/propidium iodide staining based flow cytometry (reference value: 0.86%); format: functional
Leishmania donovani [7] = experiment: Antileishmanial activity against Leishmania donovani amastigote forms infected in Balb/c mouse assessed as inhibition of parasitic burden in spleen at 200 mg/kg, ip administered for 5 consecutive days measured on day 7 post last treatment by Giemsa staining based assay relative to control; format: functional; details: Leishmania donovani, ip, 168 h
Mus musculus [8] = experiment: Increase in iNOS-mediated NO generation in Balb/c mouse splenocytes infected with Leishmania donovani amastigote forms at 50 mg/kg, ip for 5 consecutive days measured on day 4 and 7 post last treatment followed by soluble Leishmania donovani promastigote antigen-stimulation for 72 hrs by Griess assay relative to control; format: functional
Summary of the method: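 Splenocytes from treated infected BALB/c mice (5-day regimen, i.p. test compound, oral miltefosine; n = 5) isolated day 4 and day 7 post-treatment. Cultured in phenol red-free RPMI 1640 with 5 μg/mL SLA for 72 h at 37 °C, 5% CO2. Supernatant nitrite measured by Griess assay at 540 nm against a sodium nitrite standard curve.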

[9] = Elimination rate constant in Swiss mouse at 50 mg/kg, po by LC-MS/MS analysis; format: ADME, organism-based; details: in vivo
Mus musculus [10] = experiment: Increase in TNFalpha level in Balb/c mouse splenocytes infected with Leishmania donovani amastigote forms at 25 mg/kg, ip co-treated with 5 mg/kg, po miltefosine administered for 5 consecutive days measured on day 7 post last treatment by sandwich ELISA relative to control; format: functional
Summary of the method: (§2)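 BALB/c mice infected with L. donovani (15 days); treatment for 5 consecutive days, test compound i.p. in 8% DMSO/water, miltefosine oral in TDW; sacrificed day 4 and day 7 post-treatment, n = 5 per group. Splenocytes (2×10^6) cultured 72 h in phenol red-free RPMI 1640 with 5 μg/mL SLA; supernatant cytokines by sandwich ELISA.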

Mus musculus [11] = experiment: Increase in iNOS mRNA expression level in Balb/c mouse splenocytes infected with Leishmania donovani amastigote forms at 25 mg/kg, ip for 5 consecutive days measured on day 7 post last treatment by RT-PCR assay relative to control; format: functional; summary of the method: as §1
Leishmania donovani [12] = experiment: Induction of mitochondrial membrane potential loss in Leishmania donovani MHOM/IN/80/DD8 promastigote forms at 50 uM after 24 hrs by JC-1 staining based flow cytometry (reference value: 5.02%); format: functional
Leishmania donovani [13] = experiment: Antileishmanial activity against Leishmania donovani amastigote forms infected in Balb/c mouse assessed as inhibition of parasitic burden in spleen at 25 mg/kg, ip co-treated with 5 mg/kg, po miltefosine administered for 5 consecutive days measured on day 4 and 7 post last treatment by Giemsa staining based assay relative to control; format: functional
Summary of the method: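 Combination study with seven groups of 5 infected BALB/c mice, including vehicle (8% DMSO i.p.), infected untreated and miltefosine-alone groups. Treatment daily for 5 days, test compound i.p. and miltefosine orally. Mice killed on days 4 and 7 post-treatment; liver and spleen parasite load counted on Giemsa-stained stamp smears and expressed as LDU relative to infected untreated mice. Mean ± SD, n = 5, three independent experiments.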

Mus musculus [14] = experiment: Decrease in TGFbeta level in Balb/c mouse splenocytes infected with Leishmania donovani amastigote forms at 25 mg/kg, ip co-treated with 5 mg/kg, po miltefosine administered for 5 consecutive days measured on day 4 post last treatment by sandwich ELISA relative to control; format: functional
Summary of the method: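 Splenocytes (2×10^6) from treated infected BALB/c mice taken on day 4 or 7 post-treatment. Cultured in phenol-red-free RPMI 1640 with 5 μg/mL soluble L. donovani antigen for 72 h at 37 °C, 5% CO2. Supernatant cytokines measured by sandwich ELISA against a standard curve. Mean ± SD, n = 5 mice per group, three independent experiments.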

Mus musculus [15] = experiment: Increase in TNFalpha level in Balb/c mouse splenocytes infected with Leishmania donovani amastigote forms at 25 mg/kg, ip co-treated with 5 mg/kg, po miltefosine administered for 5 consecutive days measured on day 4 post last treatment by sandwich ELISA relative to control; format: functional; summary of the method: as §2
Leishmania donovani [16] = experiment: Induction of mitochondrial membrane potential loss in Leishmania donovani MHOM/IN/80/DD8 promastigote forms at 50 uM after 48 hrs by JC-1 staining based flow cytometry (reference value: 5.02%); format: functional
Leishmania donovani [17] = experiment: Antileishmanial activity against Leishmania donovani MHOM/IN/80/DD8 promastigote forms harboring luciferase gene at 25 uM after 72 hrs by Steady-Glo reagent based luminescence assay relative to control; format: functional; details: MHOM/IN/80/DD8, 72 h, read-out: GI
Summary of the method: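 Exponential-phase Dd8-Luc promastigotes at 1×10^6/mL in M199 with 10% FBS, 24 °C, given 50 and 25 µM for 72 h. Vehicle 0.1% DMSO. Steady-Glo added 1:1, luminescence (RLU) read. IC50 from four-parameter Hill regression, derived only where inhibition exceeded 90%. Means of at least three independent experiments.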

Leishmania donovani [18] = experiment: Antileishmanial activity against Leishmania donovani amastigote forms infected in Balb/c mouse assessed as reduction in liver weight at 12.5 to 200 mg/kg, ip administered for 5 consecutive days; format: functional, organism-based
Leishmania donovani [19] = experiment: Induction of apoptosis in Leishmania donovani MHOM/IN/80/DD8 promastigote forms assessed as cell rounding at IC50 after 48 hrs by propidium iodide staining based fluorescent microscopic method; format: functional
Leishmania donovani [20] = experiment: Antileishmanial activity against Leishmania donovani amastigote forms infected in Balb/c mouse assessed as inhibition of parasitic burden in spleen at 50 mg/kg, ip administered for 5 consecutive days measured on day 7 post last treatment by Giemsa staining based assay relative to control; format: functional; details: 168 h

COc1ccc(C2C3=C(CCC3=O)Nc3c2c(-c2c[nH]c4ccccc24)nn3-c2ccc(Cl)c(Cl)c2)cc1OC (stereo not given)
Stability [1]: 99%
IC50 (Leishmania donovani [2]): 4.05 µM
Activity (Leishmania donovani [3]): Active
inhibition in vivo at 200 mg/kg (Leishmania donovani [4]): 93%
fold change (FC) (Mus musculus [5]): 4.9
Activity (Leishmania donovani [6]): 21%
inhibition in vivo at 200 mg/kg (Leishmania donovani [7]): 90%
fold change (FC) (Mus musculus [8]): 4.7
k el [9]: 3.89e-05 s⁻¹
fold change (FC) (Mus musculus [10]): 7.3
fold change (FC) (Mus musculus [11]): 3.3
Activity (Leishmania donovani [12]): 52.6%
inhibition (INH) (Leishmania donovani [13]): >97%
inhibition (INH) (Mus musculus [14]): 88%
fold change (FC) (Mus musculus [15]): 7.4
Activity (Leishmania donovani [16]): 44.9%
inhibition of growth at 25 µM (Leishmania donovani [17]): 91.7%
Activity (Leishmania donovani [18]): Active
Activity (Leishmania donovani [19]): Active
inhibition in vivo at 50 mg/kg (Leishmania donovani [20]): > 91%
